These results are taken from publication PMC4477354 (Diabetes, 2015).

Read-outs that look alike come from different tables or passages of the source.

A short description of data set [1]: Food intake, body weight and body composition. The data set is classed as in vivo, mouse. As to conditions: mice, P < 0.05; for body fat compared with the saline-control group: NMR. In a few lines:
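Mice were first matched by fat mass using NMR while conscious. They then received (n = 12/group) daily s.c. saline, DET or GLAR at 1 unit/kg for 6 weeks. Body weight and food intake recorded weekly; NMR body composition repeated at the end. Repeated-measures ANOVA with Tukey post hoc.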

The conditions of data set [2]: overweight humans, intravenous; cited from earlier work.
For data set [3] the following is noted: extended by albumin binding of the attached fatty acid; cited from earlier work.
Data set [4] relates to insulin receptor. Particulars: mice, cited from earlier work.
The format of data set [5] is in vivo, mouse. Particulars: mice, 1 unit/kg s.c. daily for 6 weeks, n = 7-9/group, P < 0.05. Put shortly: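 Mice, n = 7–9/group, were injected s.c. daily for 6 weeks with saline, GLAR or DET (1 unit/kg). CSF from the cisterna magna (isoflurane, 4-h fast) and EDTA plasma were taken 24 h after the last dose. Insulin measured by ELISA on 10 µL CSF or 5 µL plasma, against standards from the injected insulins.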

The format of data set [6] is in vivo, rat. Particulars: rats. Put shortly: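 Overnight-fasted rats, n = 8–10/dose, got NPH insulin or DET i.p. at 0, 0.1, 0.3, 1, 3 or 10 units/kg. They were anesthetized with isoflurane at 25 min and cisternal CSF drawn at 30 min, then blood collected. Insulin by ELISA (2 h at 4°C; conjugate 30 min; substrate 40 min). Glucose by glucometer in duplicate. Factorial ANOVA.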

Data set [7] is classed as in vivo, mouse. Particulars: mice, 1 unit/kg s.c.; for CSF insulin at 6 and 12 h: Ps < 0.05; for time by which plasma insulin had returned to baseline: sampled 0, 6, 12, 24, 48 h. Put shortly:
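Mice fasted 4 h, n = 7–8/group, given 1 unit/kg s.c. GLAR or DET. CSF (~15 µL, glass capillary) drawn from the cisterna magna under isoflurane at baseline and 6, 12, 24, 48 h, then trunk blood taken into chilled EDTA. Insulin measured by ELISA against standards made from each injected insulin. Blood-contaminated CSF discarded; factorial ANOVA.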

Data set [8] is classed as in vivo, rat. As to conditions: rats, 0.5 units/kg s.c.; for CSF insulin at 6, 12 and 24 h / plasma glucose at 6 h and 12 h: Ps < 0.05; for time by which plasma insulin had returned to baseline: sampled 0, 6, 12, 24, 48, 72 h. Put shortly: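 Overnight-fasted rats, n = 7–8/group, received GLAR or DET 0.5 units/kg s.c. CSF (~150 µL) taken from the cisterna magna under isoflurane at 0, 6, 12, 24, 48 or 72 h, then blood collected after decapitation. Insulin by ELISA with standards from each injected insulin (450 minus 630 nm). Plasma glucose by glucometer in duplicate. Factorial ANOVA.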

The conditions of data set [9]: men, plasma glucose comparably clamped; cited from earlier work.
The conditions of data set [10]: clinical trials, basal insulin replacement; cited from earlier work.
Data set [11] is classed as in vivo, rat. Particulars: rats, 0.5 units/kg i.p. Put shortly:
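Rats, n = 6–8/time point, overnight-fasted, were given 0.5 units/kg i.p. NPH insulin or DET. Cisternal CSF taken under isoflurane at 5, 10, 20, 40, 80, 160 or 320 min, followed by EDTA blood. Insulin by ELISA with standards from each injected insulin. Plasma glucose by glucometer in duplicate. Factorial ANOVA.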

Data set [12] in a line: Food intake and body weight after third-ventricular. The class given is in vivo, rat. Particulars: rats, 8 mU I3VT. Put shortly: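 Rats carried a third-ventricle cannula (2.2 mm posterior to bregma, midline), checked by drinking >5 mL within 30 min after 10 ng angiotensin II. Rats (n = 16) were handled for 4 days with food removed for the last 4 h of light. In randomized crossover 1 week apart, they received 8 mU DET or NPH insulin, or 2 µL saline, 1 h before dark. Food returned at dark; intake and weight taken at 24 and 48 h. Repeated-measures ANOVA, Tukey.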

The mark [13] stands for this setting: 1 unit/kg s.c. daily for 6 weeks.

As to Insulin detemir, in [1] (setting [13]), the “body fat compared with the saline-control group” value was “significantly lower” and the “cumulative food intake compared with GLAR or saline groups” value was “significantly lower”. For the same substance, the cerebrocortical activity entry in [2] was “increased cerebrocortical activity”. For the same substance, the plasma half-life in [3] was 5 to 7 h. For the same substance, in [4] (insulin in brain tissue extracts), the “uptake into the brain” value is listed as “preferential uptake of DET into the brain”. In addition, the “phosphorylation of the insulin receptor in hypothalamus” value in [4] is reported as “selectively increased phosphorylation of the insulin receptor”. The “CSF insulin relative to controls 24 h after the final injection” value in data set [5] is “had increased insulin”. In addition, in [6] (0-10 units/kg i.p., 30 min postinjection, glucometer), the “plasma glucose after 30 min” value is reported as “dose-dependent decrease”. Moreover, in data set [6] (0-10 units/kg i.p., 30 min postinjection, insulin ELISA, n = 8-10/dose), the “plasma insulin after 30 min” value is “increased at all doses”. Also, the “CSF insulin after 30 min” value in data set [6] (0-10 units/kg i.p., CSF sampled 30 min postinjection, insulin ELISA) is recorded as “elevated after all doses”. Also, the “dose at which apparent saturation of CSF insulin levels occurred” value in data set [6] (i.p., 30 min postinjection) was not above 3 units/kg. Further, in [7], the “CSF insulin after 24 and 48 h” value is “elevated CSF insulin levels”; the “CSF insulin at 6 and 12 h” value is reported as “comparably increased”; the “time by which plasma insulin had returned to baseline” value was not above 24 h. The “plasma insulin at 6 h, DET compared with GLAR” value in data set [7] (n = 7-8/group, P < 0.05) is recorded as “elevated to a greater extent”. Also, in data set [8], the “CSF insulin at 48 h” value is “continued to have elevated CSF insulin”; the “CSF insulin at 6, 12 and 24 h” value was “comparably increased”; the “plasma glucose at 6 h and 12 h” value is “reduced”; the “time by which plasma insulin had returned to baseline” value is not above 24 h. The “plasma insulin at 6 h, DET compared with GLAR” value in [8] (n = 7-8/group, P < 0.05) is “elevated more”. In [9], the “electroencephalogram activity in the frontal cortex compared with regular insulin” value was “significant change in electroencephalogram activity” and the “food intake compared with regular insulin” value is listed as “significant reduction of food intake”. Also, the “weight gain compared with other long-acting formulations” value in data set [10] is reported as “less weight gain”. The “plasma glucose levels over time” value in data set [11] (5-320 min, P < 0.05) was “relatively constant level for the duration of the experiment”. Further, the “plasma glucose at 80, 160 and 320 min, DET relative to NPH” value in [11] (Ps < 0.05) is on record as “sustained hypoglycemia”. Besides, the “insulin in plasma (160 and 320 min) and CSF (320 min), DET relative to NPH” value in [11] (planned comparison, P < 0.05) was “more prolonged elevation of insulin”. For the same substance, in data set [11] (sampled up to 320 min), the “time at which CSF insulin reached baseline” value is listed as more than 320 min and the “time at which plasma insulin was no longer elevated relative to baseline” value is more than 320 min. Also, in [12] (P < 0.05), the “body weight after 24 h” value was “significant weight loss” and the “body weight after 48 h” value was “maintaining this weight loss”. Moreover, the “food intake after 48 h relative to saline” value in data set [12] (crossover, n = 16) is on record as “remained significantly reduced”. The “food intake over 24 h relative to saline” value in [12] (crossover, n = 16, P < 0.05) is reported as “ate significantly less food”.

On to insulin glargine, for which the “body fat compared with the saline-control group” value in data set [1] (setting [13]) is on record as “higher”. Moreover, the “body weight relative to saline-treated animals by week 6” value in data set [1] (1 unit/kg s.c. daily) is recorded as “increased relative to that of saline-treated animals”. For the same substance, the “plasma insulin relative to controls 24 h after the final injection” value in [5] is “continued to have elevated plasma insulin”. In data set [7], the “CSF insulin after 24 and 48 h” value was “lower at 24 h and had returned to baseline by 48 h”; the “CSF insulin at 6 and 12 h” value is “comparably increased”; the “time by which plasma insulin had returned to baseline” value is not above 48 h. Moreover, the “plasma insulin at 12 h, DET compared with GLAR” value in data set [7] (P < 0.05) is listed as “higher plasma concentrations”. Also, in data set [8], the “CSF insulin at 48 h” value is “returned to baseline”; the “plasma glucose at 24 h” value is reported as “remained lower”; the “CSF insulin at 6, 12 and 24 h” value is given as “comparably increased”; the “plasma glucose at 6 h and 12 h” value was “reduced”. In addition, in data set [8], the “time by which plasma insulin had returned to baseline” value was not above 48 h. In [8] (P < 0.05), the “plasma insulin at 12 h, DET compared with GLAR” value is “higher plasma insulin”.
